Assay results gathered from unrelated publications.
Protocols differ between the studies behind these lines. pIC50: −log10 of the molar value.
BACE1: Beta-secretase 1 (BACE1, Homo sapiens, UniProt P56817)
ELANE: Neutrophil elastase (ELANE, Homo sapiens, UniProt P08246)
BRAF: Serine/threonine-protein kinase B-raf (BRAF, Homo sapiens, UniProt P15056)
Delta-aminolevulinic acid dehydratase C162A/K59N: Delta-aminolevulinic acid dehydratase (Homo sapiens, UniProt P13716, C162A/K59N)

SMILES	target	test	setting	pIC50
Nc1ncc(-c2nc(N3CCOCC3)nc(N3[C@@H]4CC[C@H]3COC4)n2)c(C(F)F)n1	Serine/threonine-protein kinase mTOR (MTOR, Homo sapiens, UniProt P42345)	ligand displacement, TR-FRET	–	7.67
Cc1cc2cc(c1)C(=O)N[C@H]([C@H](O)CN(Cc1cccc(C(C)C)c1)C(=O)OC(C)(C)C)CCC/C=C/CCCC2=O	BACE1	enzyme activity, inhibitor	–	< 5.00
C=C(Cl)C(=O)Nc1cc(Nc2nc(Nc3cnn(C)c3)c3sccc3n2)c(OC)cc1N1CCN(C)CC1	Epidermal growth factor receptor (EGFR, Homo sapiens, UniProt P00533, C797S/L858R/T790M)	enzyme activity, inhibitor, ELISA	–	< 6.00
CC(=O)N[C@H]1CSSC[C@@H](C(=O)N[C@H](Cc2c[nH]c3ccccc23)C(N)=O)NC(=O)[C@@H](Cc2ccccc2)NC(=O)[C@H](CCCNC(=N)N)NC1=O	Melanocortin receptor 3 (MC3R, Homo sapiens, UniProt P41968)	ligand displacement, radioligand	–	< 5.30
CN1CCN(c2ccc(Nc3ncc4cc(C#N)c(=O)n(C5CCCC5)c4n3)cc2)CC1	Non-receptor tyrosine-protein kinase TYK2 (TYK2, Homo sapiens, UniProt P29597)	enzyme activity, inhibitor	–	6.95
O=C(N/N=C/c1cccn1CCN1CCOCC1)Nc1cc2c(Nc3ccc(F)c(Cl)c3)ncnc2cc1O[C@H]1CCOC1	Epidermal growth factor receptor (EGFR, Homo sapiens, UniProt P00533, L858R/T790M)	enzyme activity, inhibitor	–	7.78
CC(O)C(C)C(=O)N1CCC(NC(=O)Nc2ccc(OC(F)(F)F)c(F)c2)CC1 (centres unmarked)	Bifunctional epoxide hydrolase 2 (Ephx2, Mus musculus, UniProt P34914)	enzyme activity, inhibitor	–	8.66
CCCS(=O)(=O)Nc1ccc(F)c(C(=O)c2c[nH]c3ncc(-c4ccc(CNC(=O)COCC(=O)NCc5ccc(-c6cnc7[nH]cc(C(=O)c8c(F)ccc(NS(=O)(=O)CCC)c8F)c7c6)cc5)cc4)cc23)c1F	Serine/threonine-protein kinase B-raf (BRAF, Homo sapiens, UniProt P15056, Q461A/V600E)	enzyme activity, inhibitor, ELISA	–	~6.33
CC(C)=CCCC(C)=CCc1c(O)cc2occ(-c3ccc(O)cc3)c(=O)c2c1O	BACE1	enzyme activity, inhibitor	–	< 3.70
O=C1N[C@H](C(=O)O)CS1	Hydroxycarboxylic acid receptor 2 (HCAR2, Homo sapiens, UniProt Q8TDS4)	ligand displacement, radioligand	cell membranes	~3.05
Cc1cccc(C(=O)n2ncc(=O)c3cc([N+](=O)[O-])ccc32)c1	ELANE	enzyme activity, inhibitor, fluorescence	–	6.59
O=C(Nc1ccc(-c2nc(-c3ccccc3)no2)cc1)C1CC(=O)N(Cc2cccnc2)C1 (centres unmarked)	Relaxin-3 receptor 1 (RXFP3, Homo sapiens, UniProt Q9NSD7)	cAMP, antagonist, TR-FRET	–	5.11
COc1cc(NC(=O)N2CCC(n3c(=O)[nH]c4c(Br)cccc43)CC2)ccc1C	SMUG1 (Homo sapiens, UniProt Q53HV7)	enzyme activity, inhibitor	–	< 4.00
Cc1cccc(C(=O)n2ncc(=O)c3ccccc32)c1	ELANE	enzyme activity, inhibitor, fluorescence	–	7.25
CC(C)(C)n1nc(-c2cnc3cc(OC4CC4)ccc3c2)c(C(N)=O)c1N	BRAF	cell-free assay	–	< 5.00
Cc1c(Cl)cccc1Nc1ccccc1C(=O)O	Delta-aminolevulinic acid dehydratase C162A/K59N	enzyme activity, inhibitor, absorbance	pH 8, with preincubation	5.68
N#CC(C(=O)c1ccc(Cl)cc1Cl)=C1NC(=O)c2ccc(OCc3ccc4c(c3)OCO4)cc2N1	Cytoplasmic dynein 2 heavy chain 1 (DYNC2H1, Homo sapiens, UniProt Q8NCM8)	ATPase activity, inhibitor	–	4.96
Nc1cccc(-c2cc3c(Oc4cccc(O)c4)ncnc3[nH]2)c1	BRAF	cell-free assay, inhibitor	–	6.08
O=C(O)c1ccccc1Nc1cccc(C(F)(F)F)c1	Delta-aminolevulinic acid dehydratase C162A/K59N	enzyme activity, inhibitor, absorbance	pH 8, with preincubation	5.60
C=CC(=O)Nc1cc(Nc2nccc(-c3cn(C4CC4)c4ccccc34)n2)c(OC)cc1N(C)CCN(C)C	Epidermal growth factor receptor (EGFR, Homo sapiens, UniProt P00533)	enzyme activity, inhibitor, TR-FRET	–	8.47
